Results from PMC12037726 (Nature Communications, 2025).

Columns and labels:
[1] = system: K. pneumoniae ATCC 700603 wt; experiment: Mouse lung infection, CFU in lung at 24 h; format: in vivo; conditions: MPN 10 mg/kg i.p.
Method in brief: (§1)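 Nine-week-old female C57BL/6J mice were anaesthetized with ketamine (79 mg/kg) and xylazine (9 mg/kg) i.p. Infected intranasally with 1 × 10^7 CFU in 20 µL PBS from late-exponential cultures. MPN was given at 10 mg/kg i.p. At 24 h mice were killed and the left lung homogenized in PBS. Lung CFU were counted by serial dilution on LB agar and expressed as log CFU per gram.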

K. pneumoniae ∆mfd = experiment: Mouse lung infection, CFU in lung at 24 h, ∆mfd mutant; format: in vivo; conditions: NF-NM102 6 mg/kg or MPN 10 mg/kg i.p.
K. pneumoniae ALE = experiment: Mouse lung infection, CFU in lung at 24 h; format: in vivo; conditions: MPN 10 mg/kg i.p.
Method in brief: as §1

P. aeruginosa CIP27853 = experiment: Mouse lung infection, CFU in lung at 24 h; format: in vivo; conditions: MPN at 10 mg/ml, i.p.
HeLa cells = experiment: Cytotoxicity, CellTiter96 AQueous; format: cell-based, human; conditions: 1 h; MPN 10 and 100 µM, NM102 10 and 300 µM, NM102 nanoformulation 1.29 and 5.16 mM
Method in brief: (§2)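 Cells grown in DMEM with 10% heat-inactivated FBS, 1 U/mL penicillin and 1 µg/mL streptomycin (37 °C, 5% CO2). At 70% confluency, trypsinised and seeded at 4 × 10^4 cells/well, then incubated overnight. Switched to antibiotic-free DMEM 2 h before assay. Exposed 1 h in HBSS with 10% DMSO or empty-nanoformulation controls. MTS reagent added for 1 h, A490 read. Reagent and compound backgrounds subtracted; normalised to untreated cells.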

Vero cells = experiment: Cytotoxicity, CellTiter96 AQueous; format: cell-based, monkey; conditions: 1 h; MPN 10 and 100 µM, NM102 10 and 300 µM, NM102 nanoformulation 1.29 and 5.16 mM
Method in brief: as §2

Mfd = target: T1, Mfd (Escherichia coli, UniProt P30958); experiment: Isothermal titration calorimetry; format: binding, E. coli; conditions: ITC, 25 °C; no inhibitor
T1 sequence (P30958 1-1148): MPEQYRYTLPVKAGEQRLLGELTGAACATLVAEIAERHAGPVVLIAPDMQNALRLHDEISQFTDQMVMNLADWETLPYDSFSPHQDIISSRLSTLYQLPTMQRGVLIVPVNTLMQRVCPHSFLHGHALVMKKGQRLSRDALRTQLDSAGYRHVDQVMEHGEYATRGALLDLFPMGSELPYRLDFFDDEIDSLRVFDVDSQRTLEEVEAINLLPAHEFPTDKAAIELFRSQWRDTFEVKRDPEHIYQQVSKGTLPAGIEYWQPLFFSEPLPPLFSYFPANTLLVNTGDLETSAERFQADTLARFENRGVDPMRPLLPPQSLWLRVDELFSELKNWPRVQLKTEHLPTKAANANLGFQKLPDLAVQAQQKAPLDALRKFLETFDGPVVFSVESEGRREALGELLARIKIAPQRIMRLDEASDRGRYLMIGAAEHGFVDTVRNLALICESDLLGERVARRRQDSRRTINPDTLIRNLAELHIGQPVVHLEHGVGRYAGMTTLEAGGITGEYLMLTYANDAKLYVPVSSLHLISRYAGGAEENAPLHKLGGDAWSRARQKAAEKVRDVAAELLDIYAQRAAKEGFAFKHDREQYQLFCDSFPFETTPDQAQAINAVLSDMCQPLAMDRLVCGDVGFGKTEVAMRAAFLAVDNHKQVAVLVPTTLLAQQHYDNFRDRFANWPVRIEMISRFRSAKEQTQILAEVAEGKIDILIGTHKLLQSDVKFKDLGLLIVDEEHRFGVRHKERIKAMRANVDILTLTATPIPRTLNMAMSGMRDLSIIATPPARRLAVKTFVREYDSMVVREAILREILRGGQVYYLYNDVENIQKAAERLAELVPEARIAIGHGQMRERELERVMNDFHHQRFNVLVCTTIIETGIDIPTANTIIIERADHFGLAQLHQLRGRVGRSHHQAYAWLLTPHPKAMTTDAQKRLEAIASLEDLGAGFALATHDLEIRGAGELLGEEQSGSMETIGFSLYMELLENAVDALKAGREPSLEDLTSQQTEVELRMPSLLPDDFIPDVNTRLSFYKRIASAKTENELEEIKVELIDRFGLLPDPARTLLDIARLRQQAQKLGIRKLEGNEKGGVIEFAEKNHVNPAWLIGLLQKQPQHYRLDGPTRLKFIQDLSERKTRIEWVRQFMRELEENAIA
Method in brief: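 Full-length E. coli Mfd (20 µM) in 0.1 M Tris, 0.2 M NaCl, 4% DMSO, pH 8 at 25 °C. Titrated with 20 injections of 2.5 µL of 200 µM test compound at 300 s intervals. For the competition run, Mfd was preincubated with test compound, then ATP (200 µM) binding was measured. A = Ka/Kapp. Performed in triplicate.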

| Structure (SMILES) | reduction of the bacterial load [1] [%] | effect on bacterial burden of the ∆mfd mutant (K. pneumoniae ∆mfd) | effect on bacterial load in the lung (K. pneumoniae ALE) | decrease of bacterial load (P. aeruginosa CIP27853) [times] | cytotoxicity (HeLa cells) | cytotoxicity (Vero cells) | Kd (Mfd) [µM] |
| --- | --- | --- | --- | --- | --- | --- | --- |
| C[C@@H](O)[C@H]1C(=O)N2C(C(=O)O)=C(S[C@@H]3CN[C@H](C(=O)N(C)C)C3)[C@H](C)[C@H]12 [MPN, meropenem] | 93 | inhibited | no significant effect | 26 | no toxicity | induced cytotoxicity |  |
| Nc1ncnc2c1ncn2[C@@H]1O[C@H](COP(=O)(O)OP(=O)(O)OP(=O)(O)O)[C@@H](O)[C@H]1O [ATP] |  |  |  |  |  |  | 145 ± 9 |
